The values that follow come from ChEMBL document CHEMBL4828730, “Gemfibrozil derivatives as activators of soluble guanylyl cyclase - A structure-activity study” (Eur J Med Chem, 2021).

In assay [1] the target is T1, Soluble guanylate cyclase alpha1/beta1 complex (Homo sapiens) (UniProt Q02153+Q02108). Kind of assay: (§1) Activation of full length human sGC alpha1/beta1 subunit containing heme in ferric state expressed in Sf9 insect cells using […] incubated for 15 mins by [32P]GTP assay. The method in brief:
(§2)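 Reaction started at 37°C with 1 mM GTP/[α-32P]GTP for 15 min, then stopped by zinc carbonate precipitation. Single-dose test at 100 μM relative to vehicle; concentration-response gives EC50 as mean ± SD.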

For assay [2], the system named is Thoracic aorta. Put plainly: Vasodilation activity in C57Bl6 mouse thoracic aorta assessed as inhibition of phenylephrine-induced contractions. The assay is classed as functional, tissue-based. The following applies: for minimal effective concentration: read-out: MEC. Put shortly: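 Isolated mouse aortic rings on a wire myograph, equilibrated 80 min in carbogen-gassed Krebs-Henseleit pH 7.4. Rings were precontracted with 500 nM phenylephrine plus 100 nM 5-hydroxytryptamine to submaximal tension, then given cumulative compound doses while isometric tension was recorded. IC50 was derived by nonlinear regression.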

Assay [3] deals with T2, Soluble guanylate cyclase alpha1/beta1 complex (Homo sapiens, UniProt Q02108+Q02153).
T2 sequence (Q02153 whole entry): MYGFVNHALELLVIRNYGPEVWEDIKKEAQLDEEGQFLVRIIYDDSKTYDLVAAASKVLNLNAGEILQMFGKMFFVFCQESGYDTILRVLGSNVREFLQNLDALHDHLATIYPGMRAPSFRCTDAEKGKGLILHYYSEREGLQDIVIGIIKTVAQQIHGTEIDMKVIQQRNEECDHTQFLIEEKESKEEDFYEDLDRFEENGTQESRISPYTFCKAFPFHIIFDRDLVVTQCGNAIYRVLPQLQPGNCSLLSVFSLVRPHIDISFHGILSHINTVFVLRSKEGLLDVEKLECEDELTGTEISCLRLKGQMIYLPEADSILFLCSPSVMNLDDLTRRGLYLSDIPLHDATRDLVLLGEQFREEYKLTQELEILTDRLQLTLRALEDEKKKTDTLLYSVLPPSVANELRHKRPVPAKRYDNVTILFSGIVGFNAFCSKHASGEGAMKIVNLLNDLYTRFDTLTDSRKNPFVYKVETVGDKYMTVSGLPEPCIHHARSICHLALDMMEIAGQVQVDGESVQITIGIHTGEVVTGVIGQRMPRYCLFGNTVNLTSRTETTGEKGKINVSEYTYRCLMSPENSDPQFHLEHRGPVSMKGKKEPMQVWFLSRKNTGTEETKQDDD
T2 sequence (Q02108 whole entry): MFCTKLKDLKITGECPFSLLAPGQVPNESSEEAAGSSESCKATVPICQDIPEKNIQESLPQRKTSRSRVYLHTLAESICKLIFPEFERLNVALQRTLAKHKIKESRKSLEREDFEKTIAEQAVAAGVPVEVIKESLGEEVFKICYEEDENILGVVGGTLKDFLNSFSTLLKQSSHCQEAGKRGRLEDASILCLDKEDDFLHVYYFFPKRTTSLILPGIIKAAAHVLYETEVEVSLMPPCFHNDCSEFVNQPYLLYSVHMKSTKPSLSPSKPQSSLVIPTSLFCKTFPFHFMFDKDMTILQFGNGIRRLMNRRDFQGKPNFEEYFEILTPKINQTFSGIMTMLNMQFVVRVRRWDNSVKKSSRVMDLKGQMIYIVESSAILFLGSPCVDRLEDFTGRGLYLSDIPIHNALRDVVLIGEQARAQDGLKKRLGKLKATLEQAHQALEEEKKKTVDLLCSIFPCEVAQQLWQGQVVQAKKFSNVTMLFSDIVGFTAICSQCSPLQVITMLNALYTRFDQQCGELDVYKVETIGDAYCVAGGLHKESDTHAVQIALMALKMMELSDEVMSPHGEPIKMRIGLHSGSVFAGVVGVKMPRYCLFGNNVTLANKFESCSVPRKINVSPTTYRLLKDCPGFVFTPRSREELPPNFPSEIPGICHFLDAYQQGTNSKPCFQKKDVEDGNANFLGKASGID
The description is as §1. Put shortly: as §2

For assay [4], the target named is T1, Soluble guanylate cyclase alpha1/beta1 complex (Homo sapiens). Kind of assay: Activation of full length human sGC alpha1/beta1 subunit containing heme in ferric state expressed in Sf9 insect cells using […] incubated for 15 mins at 100 uM incubated for 10 mins by [32P]GTP assay relative to control. The following applies: filed as activator. Put shortly: as §2

Calls of active or inactive are those of the source. The rule behind the calls is not given here.

As to `Cc1ccc(C)c(OCC(=O)O)c1`, the result in assay [1] was inactive.

As a reminder, the IC50 is the concentration at which inhibition is half-maximal. In general, EC50 refers to the midpoint of the concentration-response curve. Read a low EC50 as greater potency. Regarding `Cc1ccc(C)c(OCCCC(C)(C)C(=O)O)c1` [GEMFIBROZIL], in assay [2], the IC50 came out at 310 µM and the minimal effective concentration is 30 µM. This molecule also came in with an EC50 in assay [3] of 624 µM. The fold change (FC) in assay [4] is 4.

As for `CCCCCC(=O)N(CCCC(C)(C)C(=O)O)c1cc(C)ccc1C`, the result in assay [1] was inactive.

Regarding `O=C(O)CCCCCSc1ccccc1`, in assay [1], the result was inactive.

For `Cc1ccc(C)c(N(CCCC(C)(C)C(=O)O)C(=O)CCCCC(=O)N(CCCC(C)(C)C(=O)O)c2cc(C)ccc2C)c1`, in assay [2], the IC50 was 261 µM and the minimal effective concentration turned out to be 10 µM. In assay [3], this molecule displayed an EC50 of 119 µM. This molecule also showed a fold change (FC) in assay [4] of 2.2.

For the molecule `CCCCCCNC(=O)C(C)(C)CCCOc1cc(C)ccc1C`, the result in assay [1] was inactive.

As for `CCNC(=O)C(C)(C)CCCOc1cc(C)ccc1C`, the outcome in assay [1] was inactive.

Take `CCCC(=O)N(CCCC(C)(C)C(=O)O)c1cc(C)ccc1C`: the outcome in assay [1] was inactive.

Consider `Cc1ccc(C)c(OCCCC(=O)O)c1`, for which the result in assay [1] was inactive.

Consider `CNC(=O)C(C)(C)CCCOc1cc(C)ccc1C`, for which the result in assay [1] was inactive.

For `CC(=O)N(CCCC(C)(C)C(=O)O)c1cc(C)ccc1C`, the result in assay [1] was inactive.

Regarding `Cc1ccc(C)c(OCCCC(C)(C)C(=O)NCCNC(=O)C(C)(C)CCCOc2cc(C)ccc2C)c1`, the result in assay [1] was inactive.

As to `Cc1ccc(C)c(OCCCC(C)(C)C(=O)NCCCCNC(=O)C(C)(C)CCCOc2cc(C)ccc2C)c1`, in assay [1], the outcome was inactive.

Take `CCCCCCC(CCCOc1cc(C)ccc1C)C(=O)O` (stereo not given): in assay [2], the IC50 came out at 45 µM and the minimal effective concentration came out at 10 µM. In assay [3], this molecule yielded an EC50 of 128 µM. Besides, the fold change (FC) in assay [4] was 4.1.

As for `Cc1ccc(C)c(OCCCC(C)(C)C(N)=O)c1`, the outcome in assay [1] was inactive.

Take `CCC(CCCOc1cc(C)ccc1C)C(=O)O` (stereo not given): in assay [1], the result was inactive.

Regarding `Cc1ccc(C)c(OCCCC(C)(C)C(=O)NCCCCCCNC(=O)C(C)(C)CCCOc2cc(C)ccc2C)c1`, the outcome in assay [1] was inactive.

Turning to `Cc1ccc(C)c(NCCCC(C)(C)C(=O)O)c1`, in assay [2], the IC50 is 721 µM and the minimal effective concentration came out at 100 µM. Moreover, in assay [3], the EC50 was determined as 50 µM. This molecule also yielded a fold change (FC) in assay [4] of 2.9.

On to `Cc1ccc(C(C)C)c(OCCCC(C)(C)C(=O)O)c1`, for which, in assay [2], the IC50 amounted to 71 µM and the minimal effective concentration is 10 µM. In assay [3], the EC50 came to 166 µM. For the same molecule, in assay [4], the fold change (FC) turned out to be 2.6.

As to `Cc1ccccc1OCCCC(C)(C)C(=O)O`, the result in assay [1] was inactive.

Regarding `Cc1ccc(C)c(OCCCCCC(=O)O)c1`, in assay [2], the IC50 was greater than 1000 µM and the minimal effective concentration worked out at 300 µM. The same molecule registered an EC50 in assay [3] of 389 µM. Further, the fold change (FC) in assay [4] turned out to be 2.1.

As to `Cc1ccc(C)c(OCCCCC(=O)O)c1`, in assay [2], the IC50 came out at 812 µM and the minimal effective concentration amounted to 100 µM. This molecule yielded an EC50 in assay [3] of 707 µM. Moreover, the fold change (FC) in assay [4] came out at 2.9.

In the case of `O=C(O)CCCCCOc1ccccc1`, in assay [1], the result was inactive.

As for `CCCCNC(=O)C(C)(C)CCCOc1cc(C)ccc1C`, in assay [1], the outcome was inactive.
